Reference: PMC7781011 (Journal of Inflammation Research, 2020)
Read-outs that look alike come from different tables or passages of the source.

Legend:
mouse COX-1 = target: T1, mouse COX-1 (Mus musculus, UniProt P22437); assay: Cell-free fluorometric COX-1 assay; type: biochemical
T1 sequence (P22437 27-602): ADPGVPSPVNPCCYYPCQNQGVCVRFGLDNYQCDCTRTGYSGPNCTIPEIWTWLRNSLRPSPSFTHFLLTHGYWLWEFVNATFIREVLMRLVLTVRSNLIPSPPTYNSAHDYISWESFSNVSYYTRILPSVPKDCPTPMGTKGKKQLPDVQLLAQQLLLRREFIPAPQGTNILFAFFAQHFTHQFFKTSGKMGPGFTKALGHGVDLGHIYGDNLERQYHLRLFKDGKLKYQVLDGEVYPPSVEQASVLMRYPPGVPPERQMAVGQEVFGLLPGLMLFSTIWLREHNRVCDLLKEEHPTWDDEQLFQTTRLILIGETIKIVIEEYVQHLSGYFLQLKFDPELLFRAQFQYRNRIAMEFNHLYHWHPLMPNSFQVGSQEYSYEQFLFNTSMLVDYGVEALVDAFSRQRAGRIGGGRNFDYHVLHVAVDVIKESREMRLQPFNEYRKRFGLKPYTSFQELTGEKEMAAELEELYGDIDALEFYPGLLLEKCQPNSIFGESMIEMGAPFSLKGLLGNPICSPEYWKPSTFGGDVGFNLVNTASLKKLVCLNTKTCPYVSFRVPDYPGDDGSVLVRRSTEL

human mPGES-1 = target: T2, human mPGES-1 (Homo sapiens, UniProt O14684); assay: Cell-free mPGES-1 assay; type: biochemical
T2 sequence (O14684 1-152): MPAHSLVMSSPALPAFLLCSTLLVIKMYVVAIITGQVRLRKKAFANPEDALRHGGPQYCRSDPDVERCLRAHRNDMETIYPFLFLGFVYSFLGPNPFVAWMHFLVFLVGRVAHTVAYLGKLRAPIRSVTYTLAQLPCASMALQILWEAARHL
Procedure, shortened: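 Enzyme in 15 mM Tris-HCl pH 7.4 with 1 mM GSH, preincubated 20 min with compound (0.1–100 µM); plate held 15 min at 20°C. PGH2 (final 2.8 µM) added, 45 s at room temperature, then stopped with SnCl2 in 1N HCl. PGE2 by ELISA, in triplicate, % inhibition versus untreated. Human enzyme from E. coli or commercial; mouse enzyme from vas deferens/seminal vesicles. IC50 by four-parameter nonlinear regression.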

rat COX-1 = target: T3, rat COX-1 (Rattus norvegicus, UniProt Q63921); assay: Cell-free fluorometric COX-1 assay; type: biochemical
T3 sequence (Q63921 27-602): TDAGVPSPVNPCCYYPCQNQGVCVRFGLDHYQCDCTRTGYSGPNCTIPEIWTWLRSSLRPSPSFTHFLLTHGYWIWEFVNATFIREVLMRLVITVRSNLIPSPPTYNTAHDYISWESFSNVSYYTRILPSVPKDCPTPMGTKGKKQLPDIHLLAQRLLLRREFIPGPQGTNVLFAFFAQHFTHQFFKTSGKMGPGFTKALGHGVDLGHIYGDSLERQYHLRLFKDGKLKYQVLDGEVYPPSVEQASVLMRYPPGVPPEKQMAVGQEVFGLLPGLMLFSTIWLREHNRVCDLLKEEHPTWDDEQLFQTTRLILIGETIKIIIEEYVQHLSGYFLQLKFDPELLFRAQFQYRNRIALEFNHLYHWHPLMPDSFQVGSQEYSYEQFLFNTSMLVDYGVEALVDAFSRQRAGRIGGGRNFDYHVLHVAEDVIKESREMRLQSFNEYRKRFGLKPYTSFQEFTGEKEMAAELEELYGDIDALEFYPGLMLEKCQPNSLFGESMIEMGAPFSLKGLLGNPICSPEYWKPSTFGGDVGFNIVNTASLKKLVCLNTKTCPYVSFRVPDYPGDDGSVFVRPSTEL

rat mPGES-1 = target: T4, rat mPGES-1 (Rattus norvegicus, UniProt Q9JHF3); assay: Cell-free mPGES-1 assay; type: biochemical; conditions: IC50 mPGES-1, cell-free
T4 sequence (Q9JHF3 1-153): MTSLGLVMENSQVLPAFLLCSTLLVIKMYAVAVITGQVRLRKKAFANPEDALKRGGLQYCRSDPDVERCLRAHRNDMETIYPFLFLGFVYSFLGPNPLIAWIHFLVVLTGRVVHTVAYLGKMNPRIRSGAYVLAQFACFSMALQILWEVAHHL

[1] = tested on: LTB4 production in LPS-stimulated macrophages of humans, mice, and rats; assay: LTB4 production in LPS-stimulated macrophages, range over species; type: cell-based; conditions: Macrophage, read-out: IC50 range LTB4 production
Procedure, shortened: (§1)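 Human macrophages derived from THP-1 monocytes with PMA. Rat/mouse peritoneal macrophages collected by lavage with ice-cold DMEM, selected by glass adherence (1 h, 37°C), Trypan-blue checked. Cells in DMEM+10% FBS at 10,000 (96-well) or 40,000 (24-well) per well, given non-toxic compound doses, then LPS 10 µg/mL for 24 h. PGE2, PGI2 and LTB4 measured in supernatant. IC50 by four-parameter nonlinear regression.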

human 5-LOX = target: T5, human 5-LOX (Homo sapiens, UniProt P09917); assay: Cell-free fluorometric 5-LOX assay; type: biochemical; conditions: IC50 5-LOX
T5 sequence (P09917 1-674): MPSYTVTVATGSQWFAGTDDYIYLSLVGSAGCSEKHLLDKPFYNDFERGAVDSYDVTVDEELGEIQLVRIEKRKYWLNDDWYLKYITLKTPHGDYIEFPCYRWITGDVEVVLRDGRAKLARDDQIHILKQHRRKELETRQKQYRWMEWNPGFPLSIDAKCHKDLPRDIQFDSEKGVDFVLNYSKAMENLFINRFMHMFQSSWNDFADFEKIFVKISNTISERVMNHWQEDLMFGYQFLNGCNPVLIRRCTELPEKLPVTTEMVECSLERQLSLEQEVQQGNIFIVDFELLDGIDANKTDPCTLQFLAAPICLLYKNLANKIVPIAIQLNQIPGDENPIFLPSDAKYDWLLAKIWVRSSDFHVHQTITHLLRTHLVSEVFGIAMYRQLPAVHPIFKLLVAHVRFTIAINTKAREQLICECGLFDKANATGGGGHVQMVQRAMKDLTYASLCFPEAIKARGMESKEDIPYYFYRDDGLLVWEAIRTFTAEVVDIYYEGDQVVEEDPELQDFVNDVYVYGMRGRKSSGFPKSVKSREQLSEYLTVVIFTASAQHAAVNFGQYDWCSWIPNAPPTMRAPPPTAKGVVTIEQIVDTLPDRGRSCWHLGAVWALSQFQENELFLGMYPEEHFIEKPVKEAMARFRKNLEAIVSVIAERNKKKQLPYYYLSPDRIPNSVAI

[2] = tested on: PGE2 production in LPS-stimulated macrophages of humans, mice, and rats; assay: PGE2 production in LPS-stimulated macrophages, range over species; type: cell-based; conditions: Macrophage, read-out: IC50 range PGE2 production
Procedure, shortened: as §1

[3] = tested on: PGI2 production in LPS-stimulated macrophages of humans, mice, and rats; assay: PGI2 production in LPS-stimulated macrophages, range over species; type: cell-based; conditions: Macrophage
Procedure, shortened: as §1

Row | IC50 (mouse COX-1) | IC50 (rat COX-1) | IC50 ([3]; read-out: IC50 range PGI2 production) | SMILES | inhibition of COX-1 activity (mouse COX-1; cell-free, mouse, up to the tested range of 1 mM) | IC50 (human mPGES-1) | inhibition of COX-1 activity (rat COX-1; cell-free, rat, up to the tested range of 1 mM) | IC50 (rat mPGES-1) | IC50 [1] | IC50 (human 5-LOX) | IC50 [2] | IC50 ([3]; read-out: IC50 PGI2 production)
1 |  |  |  | CC1(C)Cc2c(-c3ccccc3)c(-c3ccc(Cl)cc3)c(CC(=O)NCC(=O)O)n2C1 [LFA-9, 2-[[2-[2-(4-chlorophenyl)-6,6-dimethyl-1-phenyl-5,7-dihydropyrrolizin-3-yl]acetyl]amino]acetic acid] | did not show inhibition | 0.87 µM | did not show inhibition | 1.4 µM | 0.63 to 1.24 µM | 2.75 µM | 0.47 to 0.78 µM | > 100 µM
2 | 1.74 µM | 1.81 µM | 0.85 to 0.91 µM | CC1(C)Cc2c(-c3ccccc3)c(-c3ccc(Cl)cc3)c(CC(=O)O)n2C1 [Licofelone, reference compound] |  | 14 µM |  | 12.3 µM | 0.53 to 1.6 µM | 2.13 µM | 0.56 to 1.31 µM | 
